Data: ChEMBL document CHEMBL4732230, “Design, synthesis, and biological evaluation of 4-benzoylamino-1H-pyrazole-3-carboxamide derivatives as potent CDK2 inhibitors” (Eur J Med Chem, 2021)

How the values were obtained:
A2058 = assay: Antiproliferative activity against human A2058 cells assessed as reduction in cell viability measured after 96 hrs by Celltiter-Glo luminescent assay; assay type: functional, cell-based; details: A2058, 96 h
Outline: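 Cells in DMEM (A2058, MRC5) or RPMI 1640 (MV4-11), each with 10% fetal bovine serum and 1% penicillin/streptomycin. Cells were plated in 96-well plates and exposed to serially concentrated compound for 96 h, with DMSO as control. Viability was read by CellTiter-Glo luminescence and IC50 derived.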

[1] = molecular target: Cyclin-dependent kinase 1/cyclin B1 (Homo sapiens, UniProt P06493); assay type: protein-complex assay
CDK2/Cyclin A2 = CDK2/Cyclin A2 (Homo sapiens, UniProt P24941); assay: Inhibition of CDK2/cyclin A2 (unknown origin) using FAM-labeled peptide and ATP as substrate preincubated for 10 mins followed by substrate addition by mobility shift assay; assay type: protein-complex assay

Chain of Cyclin-dependent kinase 1/cyclin B1 (P06493 whole entry): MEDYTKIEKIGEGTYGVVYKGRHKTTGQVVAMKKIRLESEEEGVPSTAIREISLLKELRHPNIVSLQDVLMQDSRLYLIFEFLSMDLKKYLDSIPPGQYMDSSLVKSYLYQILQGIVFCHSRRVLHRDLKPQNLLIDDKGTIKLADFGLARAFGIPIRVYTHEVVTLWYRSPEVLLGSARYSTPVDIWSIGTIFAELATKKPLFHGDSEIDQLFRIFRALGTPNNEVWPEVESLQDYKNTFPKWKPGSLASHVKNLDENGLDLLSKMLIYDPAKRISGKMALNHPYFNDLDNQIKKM
Chain of Cyclin-dependent kinase 1/cyclin B1 (P14635 whole entry, further chain): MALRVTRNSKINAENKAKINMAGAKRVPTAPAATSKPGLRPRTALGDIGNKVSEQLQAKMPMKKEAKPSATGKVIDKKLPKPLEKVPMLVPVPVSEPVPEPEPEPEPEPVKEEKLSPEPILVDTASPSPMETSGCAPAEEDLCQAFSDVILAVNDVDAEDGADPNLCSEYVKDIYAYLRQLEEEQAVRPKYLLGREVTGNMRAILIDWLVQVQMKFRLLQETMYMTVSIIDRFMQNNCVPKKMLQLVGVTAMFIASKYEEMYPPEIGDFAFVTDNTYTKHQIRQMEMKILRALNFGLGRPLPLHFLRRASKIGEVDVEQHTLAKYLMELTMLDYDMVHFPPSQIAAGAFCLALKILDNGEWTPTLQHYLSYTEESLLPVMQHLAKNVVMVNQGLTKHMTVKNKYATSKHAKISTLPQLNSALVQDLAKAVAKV

| Structure (SMILES) | IC50 (A2058) | IC50 [1] | IC50 (CDK2/Cyclin A2) |
| --- | --- | --- | --- |
| O=C(Nc1ccc(F)cc1)c1n[nH]cc1NC(=O)c1c(F)ccc(-c2ccc(F)nc2)c1F | 6.31 µM | 278 nM | 51 nM |
| Cc1ccc(C(=O)NCCCN2CCOCC2)cc1-c1ccc(F)c(C(=O)Nc2c[nH]nc2C(=O)Nc2ccc(F)cc2)c1F | 6.51 µM | 3690 nM | 485 nM |
| O=C(Nc1ccc(F)cc1)c1n[nH]cc1NC(=O)c1c(F)ccc(-c2cccc(O)c2)c1F |  | 236 nM | 26 nM |
| Nc1ccc(-c2ccc(F)c(C(=O)Nc3c[nH]nc3C(=O)Nc3ccc(F)cc3)c2F)cn1 | 8.54 µM | 1260 nM | 120 nM |
| COc1ccc(-c2ccc(F)c(C(=O)Nc3c[nH]nc3C(=O)Nc3ccc(F)cc3)c2F)cn1 |  | 712 nM | 144 nM |
| Cc1ccc(-c2ccc(F)c(C(=O)Nc3c[nH]nc3C(=O)Nc3ccc(F)cc3)c2F)cn1 |  | 1850 nM | 164 nM |
| O=C(Nc1ccc(F)cc1)c1n[nH]cc1NC(=O)c1c(F)cccc1F | 1.01 µM | 14 nM |  |
| O=C(Nc1ccc(F)cc1)c1n[nH]cc1NC(=O)c1c(F)ccc(-c2cccc(CO)c2)c1F |  | 537 nM | 76 nM |
| O=C(NCCCN1CCOCC1)c1ccc(F)c(-c2ccc(F)c(C(=O)Nc3c[nH]nc3C(=O)Nc3ccc(F)cc3)c2F)c1 | 0.943 µM | 1300 nM | 169 nM |
| NC(=O)c1cccc(-c2ccc(F)c(C(=O)Nc3c[nH]nc3C(=O)Nc3ccc(F)cc3)c2F)c1 | 1.99 µM | 69 nM | 8 nM |
